Reference: ChEMBL document CHEMBL1137535, “Structure-activity relationship of antileishmanials neolignan analogues” (2007)

How the values were obtained:
Leishmania amazonensis = experiment: Antileishmanial activity against Leishmania amazonensis MHOM/BR/75-josefa in mouse peritoneal macrophages at 80 ug/mL after 48 hrs relative to control; format: functional
Summary of the method: (§1)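 BALB/c peritoneal macrophages, 2 · 10⁵ cells per chamber in DMEM, held 2 h at 37 °C in 4% CO₂/air. They were then infected for 4 h with 8 · 10⁵ stationary-phase promastigotes in DMEM with 5% heat-inactivated FCS and antibiotics. After washing off free parasites, compound was added in quadruplicate for 48 h. Monolayers were methanol-fixed and Giemsa-stained, and amastigotes counted per 200 cells. Result is % growth inhibition versus untreated controls.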

Leishmania donovani = experiment: Antileishmanial activity against Leishmania donovani LD-1/MHOM/SD/00-1S in mouse peritoneal macrophages at 80 ug/mL after 48 hrs relative to control; format: functional; summary of the method: as §1
[1] = (§2) Toxicity against BALB/c mouse macrophages assessed as cell viability; format: functional, Macrophage; set-up: concentration or dose not given beside the values
[2] = Toxicity against BALB/c mouse macrophages assessed as disrupted cells; format: functional, Macrophage
Macrophage = experiment: as §2; format: functional; set-up: concentration or dose not given beside the values

Molecule	inhibition at 80 µg/mL (Leishmania amazonensis)	inhibition at 80 µg/mL (Leishmania donovani)	Activity [1]	Activity [2]	inhibition (Leishmania amazonensis)	Activity (Macrophage)	inhibition (Leishmania donovani)
COc1ccc(C(=O)C(C)Sc2ccc(C)cc2)cc1OC (configuration not stated)	100%	100%					
COc1ccc(C(=O)C(C)S(=O)(=O)c2ccc(C)cc2)cc1OC (configuration not stated)	7%	0%	>80%				
COc1ccc([C@@H](O)[C@H](C)Sc2ccc(C)cc2)cc1OC (relative stereo)	40.6%	0%	>80%				
CC(Sc1ccc(N)cc1)C(=O)c1ccccc1 (configuration not stated)	0%	28.8%	>80%				
COc1ccc(C(=O)C(C)Sc2ccccc2)cc1OC (configuration not stated)				>80%			
COc1ccc(C(=O)C(C)Oc2c(OC)cccc2OC)cc1OC (configuration not stated)	37.9%	49.9%	>80%				
MEGLUMINE ANTIMONATE					28.2%	> 80%	26%
CC(C(=O)c1ccccc1)S(=O)(=O)c1ccc(Cl)cc1 (configuration not stated)	0%	0%	>80%				
COc1ccc([C@@H](O)[C@H](C)Sc2ccc(Cl)cc2)cc1OC (relative stereo)	36.1%	0%	>80%				
C[C@H](Sc1ccc(Cl)cc1)[C@H](O)c1ccccc1 (relative stereo)	50.6%	45.2%	>80%				
COc1ccc(C(=O)C(C)Sc2ccc(Cl)cc2)cc1OC (configuration not stated)	63.3%	22%	>80%				
CC(Sc1ccc(Cl)cc1)C(=O)c1ccccc1 (configuration not stated)	100%	94.1%	>80%				
CC(C(=O)c1ccccc1)[S+]([O-])c1ccc(Cl)cc1 (configuration not stated)	20.7%	0%	>80%				
COc1ccc(C(=O)COc2ccc(Cl)cc2)cc1OC	17.7%	0%	>80%				
CC(Sc1ccccc1)C(=O)c1ccccc1 (configuration not stated)	78.1%	70.2%	>80%				
COc1ccc(C(=O)C(C)Sc2ccc(N)cc2)cc1OC (configuration not stated)				>80%			
Cc1ccc(SC(C)C(=O)c2ccccc2)cc1 (configuration not stated)				>80%			
C/C=C/c1ccc(OC(C)C(=O)c2ccc(OC)c(OC)c2)c(OC)c1 (configuration not stated)	34.2%	50%	>80%				
O=C(COc1ccccc1)c1ccccc1	44%	40%	>80%				
CC(=O)O[C@H](c1ccccc1)[C@H](C)Sc1ccc(Cl)cc1 (relative stereo)	0%	0%	>80%				
O=C(CSc1ccc(Cl)cc1)c1ccc(Cl)cc1	50.5%	0%	>80%				
CSc1ccccc1OCC(=O)c1ccc(Cl)cc1	8.8%	5.8%	>80%				
O=C(CSc1ccc(Cl)cc1)c1ccccc1	38.8%	37.2%	>80%				
